MPTP inh = permeability transition pore inhibition; isolated mouse mitochondria, Ca2+ swelling absorbance, 30 min; 360,000 tested, 1.4% active; inhibition, % at 10 µM;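 active = inhibition of 50% or more, scaled per plate between neutral and stimulator controls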;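 also: 0% = DMSO wells given calcium and 100% = 1 mM EGTA wells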
Lipid droplet = hepatic lipid droplet formation modulation; AML12 mouse hepatocytes, oleate lipid droplets, BODIPY imaging; inhibition, % at 6.5 µM; 240,000 tested, 0.4% active;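 active = lipid droplet intensity inhibited by at least 50%, with more than 500 cells counted; inconclusive = wells with under 300 cells, treated as cytotoxic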
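Assay system: AML12 mouse liver cells | Compound: 6.5 µM single-point dosing | Schedule: Overnight exposure | Technique: Fluorescence imaging, 20x objective, two fields per well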
L major viab = reduces viability of Leishmania major promastigotes; 200,000 tested, 9% active; AID 1063; resazurin fluorescence viability; inhibition, % at 10 µM; in the data active = inhibition above about 50%;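 also: promastigotes grown with compound for 44 hours at 28 °C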
T cruzi repl = T. cruzi replication inhibition. 300,000 tested, 1.4% active. T. cruzi beta-gal in NIH3T3, luminescence, 90 h. inhibition, % (test concentration not listed). AID 1885;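 active = mean inhibition across valid replicates above about 55%, limit read from the data; inconclusive = mean below that limit but half or more replicates reach it; inactive = mean below it, under half of replicates reach it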;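 also: signal also drops with host cell toxicity which is not excluded here; 0% = plate median of DMSO wells and 100% = zero luminescence signal; higher percent means less beta-gal luminescence so fewer parasites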
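Incubation – ≥90 h infection period, 3 h prior cell attachment · System – NIH/3T3 fibroblasts plus reporter T. cruzi · Doses – compound pinned at 50 nL/well, DMSO · Read-out basis – percent inhibition of parasite-derived β-gal signal · Signal – luminescent β-galactosidase signal after 60 min lysis · Also added – 5000 T. cruzi trypomastigotes/well · Medium – Low-serum DMEM with 2% FBS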
DTT redox prof = compounds producing H2O2 with reducing agent – biochemical, NIH compound library profiling, artefact control for MLSCN library redox annotation, primary screen | activation, % at 10 µM | AID 878 | 200,000 tested, 0.03% active | DTT-dependent redox cycling H2O2, phenol red/HRP absorbance; 100% = 100 µM peroxide control, 0% = buffer;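 active = activation of at least 50% relative to the plate's high and low controls in the primary single-dose screen; inactive = activation below 50%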;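 also: compound incubated with DTT at 0.8 mM final as the reducing agent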
An asterisk follows results filed as active; u = inconclusive; x = no result given. This is one part of a sample in which hits are shown more often than they occur.

SMILES	MPTP inh	Lipid droplet	L major viab	T cruzi repl	DTT redox prof
C/C=C/c1ccc(OCCN2CCc3ccccc3C2)c(OC)c1	0	-39	29	21	0
O=[N+]([O-])c1cc(S(=O)(=O)C(F)(F)F)ccc1N1CCN(c2ccccc2)CC1	4	5	68*	42	2
CN(C)/N=C/C=C1\CC/C(=C\c2ccc(Br)cc2)C1=O	2	4	77*	-6	0
O=C(CCc1ccccc1)NNc1cc(N2CCCCC2)nc(N2CCCCC2)n1	1	5	0	57*	1
COc1ccc(OC)c(C2Nc3ccccc3NC3=C2C(=O)CC(C)(C)C3)c1 (configuration not stated)	1	-8	x	9	x
COc1ccc(O)c(C=Nc2cc(NC(C)=O)c(Cl)cc2Cl)c1	1	-8	64*	1	-1
CCc1ccc2c(c1)C(C)=CC(C)(C)N2	1	-14	66*	6	0
COc1ccc(CCNC(=O)N2c3ccccc3Sc3ccccc32)cc1	13	x	68*	19	1
CN=c1scc(-c2ccc(OC)cc2)n1/N=C(\C)c1cccnc1	1	-4	16	58*	0
CCOC(=O)C1=CCN(S(=O)(=O)c2ccccc2Br)C1c1ccc(F)cc1 (configuration not stated)	0	x	x	x	x
COc1cccc(CN2CCN(C3CCN(c4ccccc4C)CC3)CC2CCO)c1 (configuration not stated)	4	-13	92*	43	0
O=C(Cn1c(=O)oc2cc(S(=O)(=O)N3CCCC3)ccc21)N1CCN(c2ccccc2F)CC1	-2	-2	x	-1	x
COc1ccc(-n2c(C)cc(C(=O)CN3C(=O)c4ccccc4C3=O)c2C)cc1	-5	-30	-7	1	0
O=C1CSC(c2cccc([N+](=O)[O-])c2)N1CCc1ccccc1 (configuration not stated)	1	x	x	6	x
Cc1ccccc1NC(=S)N(CCCN1CCOCC1)Cc1ccccn1	0	0	65*	-13	0
Cc1ccc(NC(=O)c2ccc([N+](=O)[O-])o2)cc1C	0	12	100*	u	-1
CN1c2ccsc2/C(=N/Nc2ccc(F)cc2)CS1(=O)=O	1	10	29	64*	-1
CCOC(=O)c1c(C)nc2sc3c(=O)n(-c4ccc(OC)cc4)cnc3c2c1-c1ccc(OC)cc1	-1	x	5	2	2
O=C(Cc1ccccc1)Nc1ccc(C(=O)NCC2COc3ccccc3O2)cc1 (configuration not stated)	-34	6	3	4	1
CC(=O)Cn1nnc2sc(-c3ccccc3)cc2c1=O	-1	33	1	12	0
CC[C@@H](C)CN1C(=O)N[C@@H](c2ccccc2)C(C(C)=O)=C1C	1	x	x	-3	x
N=c1oc2ccc3ccccc3c2cc1C(N)=S	-1	-2	1	3	1
O=[N+]([O-])c1ccc(N2CCN(Cc3ccc(Br)o3)CC2)cc1	-1	x	x	-5	x
CCN(CC)c1ccc(C(=O)NC(=S)Nc2cc(S(=O)(=O)N3CCOCC3)ccc2-n2cncn2)cc1	2	5	68*	16	-1
O=C(Nc1ncc(Cc2ccc(Cl)cc2Cl)s1)c1ccc([N+](=O)[O-])cc1	12	-10	53*	26	0
SMILES	MPTP inh	Lipid droplet	L major viab	T cruzi repl	DTT redox prof
C=CCN(CC=C)CCOc1ccc2ccccc2c1	-3	24	41	21	0
CC(=O)N1CCN(C(=S)Nc2ccc(SC(F)F)cc2)CC1	-4	0	0	-4	0
O=C1Nc2ccc(Cl)cc2/C1=C/C1CC=CCC1 (configuration not stated)	-2	-3	96*	20	0
CCN1CCN(C(=O)CSCc2nc(-c3ccc(OC)c(OC)c3)oc2C)CC1	-2	x	-1	-11	0
COc1ccc(OC)c(S(=O)(=O)N2CCCc3ccccc32)c1	-2	x	100*	3	0
Nc1nn(-c2ccccc2)c(N)c1N=Nc1cccc(F)c1	3	-86	x	-6	x
O=C(COC(=O)c1cc2ccccc2cc1O)Nc1cccnc1Cl	-2	u	63*	-20	0
COc1ccc(CCNC(=O)c2cc3c(=O)n4ccccc4nc3n(C3CCCCC3)c2=N)cc1OC	-3	-30	x	47	x
CCOC(=O)c1cnc2ccc(OCC)cc2c1N1CCN(c2ccccc2OC)CC1	1	-5	32	57*	0
N#CC1(NC(=O)CSc2nnc(-c3ccccc3F)o2)CCCCC1	-2	x	x	-1	x
OC[C@H]1O[C@@H](O[C@@H]2[C@@H](CO)O[C@@](O)(CO)[C@H]2O)[C@H](O)[C@@H](O)[C@H]1O	-4	x	x	-8	x
CCOc1ccc(-c2nnc(-c3ccccc3)o2)cc1	-6	1	-4	7	1
Cc1cc(C)c(OCCCCNCc2ccccc2)c(Cl)c1	5	x	97*	45	-1
O=C(OCc1nnc(-c2cccs2)o1)C1=NN(c2ccccc2)C(=O)CC1	-3	x	x	x	x
COc1ccc(CC2(CO)CCN(Cc3cc4ccccc4o3)CC2)cc1	0	5	79*	33	-1
Cc1ccc(S(=O)(=O)NCc2ccc(C(=O)NCCCN3CCC(Cc4ccccc4)CC3)cc2)cc1	0	3	96*	26	1
COc1c(C)cccc1C(=O)Nc1ccc(CN2CCOCC2)cc1	1	-5	98*	21	0
Cc1onc(-c2ccccc2Cl)c1C(=O)N(C)C1CCCCC1	1	x	78*	11	-1
CCOc1ccccc1CN1C(=O)c2ccccc2C1C(=O)NC(C)CC (configuration not stated)	1	-2	84*	-8	0
CCc1c(C)nc(SCc2ccccn2)[nH]c1=O	-2	-7	-9	-11	-1
CCC(C)(C)n1nnnc1C(c1cc2ccc(OC)cc2[nH]c1=O)N1CCc2ccccc2C1 (configuration not stated)	0	-28	100*	55*	1
COc1ccc(NC(=O)c2ccc3c(c2)C(=O)N(Cc2cccnc2)C3=O)c(OC)c1	-1	2	-9	-13	-3
C/C(CC(=O)Nc1cccnc1)=N\NC(=O)C(=O)Nc1cccc(C)c1	0	14	-5	-8	-1
c1ccc(CSCc2nc3ccccc3[nH]2)cc1	2	-1	60*	6	0

Screens: PubChem, several laboratories
